Series [1] relates to Mus musculus. Put plainly: Neurotoxicity in Albino Swiss mouse administered intraperitoneally dose equivalent to 0.1 of LD50 after 30 mins measured for 1 min by chimney test. Format: toxicity, organism-based. To be noted: in vivo, ip. The gist of the method:
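Male Albino Swiss mice (20-24 g), i.p. suspension in 1% Tween 80 at 0.1 mL/10 g body weight, with vehicle controls and 8 mice per group. Tested 30 min post-dose by having mice climb backwards up a plastic tube (3 cm inner diameter, 25 cm long). Failing three tasks within 60 s scored as motor impairment, reported as % of animals failing.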

Series [2] has as its target 5-hydroxytryptamine receptor 2A (Homo sapiens, UniProt P28223). Put plainly: Displacement of [3H]ketanserin from 5HT2A receptor.
Series [3] has as its target T1, 5-hydroxytryptamine receptor 1A (Rattus norvegicus, UniProt P19327).
T1 sequence (P19327 whole entry): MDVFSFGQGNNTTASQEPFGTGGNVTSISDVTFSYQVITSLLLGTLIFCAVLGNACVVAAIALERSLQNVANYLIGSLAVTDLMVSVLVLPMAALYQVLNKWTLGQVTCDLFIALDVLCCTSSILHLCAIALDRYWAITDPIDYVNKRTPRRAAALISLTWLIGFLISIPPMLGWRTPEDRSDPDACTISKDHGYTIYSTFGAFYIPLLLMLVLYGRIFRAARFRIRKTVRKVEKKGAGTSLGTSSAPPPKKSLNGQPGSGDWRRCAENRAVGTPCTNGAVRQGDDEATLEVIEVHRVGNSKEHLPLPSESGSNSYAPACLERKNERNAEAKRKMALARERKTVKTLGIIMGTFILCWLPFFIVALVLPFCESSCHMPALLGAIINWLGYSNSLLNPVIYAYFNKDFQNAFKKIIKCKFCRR
Put plainly: Displacement of [3H]8-OH-DPAT from 5HT1A receptor in rat hippocampal membranes. Format: cell membranes, Hippocampus, Membrane.

The subject of series [4] is Mus musculus. Put plainly: Anxiolytic activity in Albino Swiss mouse assessed as number of punished crossing administered intraperitoneally dose equivalent to 0.1 of LD50 after 30 mins measured for 1 min by four-plate test. Format: functional, organism-based. An outline of the steps: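 Male Albino Swiss mice (20-24 g), 8 per group, received ip compound in 1% Tween 80 (0.1 mL/10 g) at a dose equal to 0.1 of LD50; vehicle controls. Four-plate test 30 min later; punished crossings counted over 1 min.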

The subject of series [5] is Mus musculus. The series is described as follows: Antidepressive activity in Albino Swiss mouse assessed as total immobility time at 5 mg/kg, ip after 30 mins measured for 4 mins by forced swimming test. Format: functional. To be noted: route intraperitoneal. The gist of the method: (§1)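 Forced swimming test in male Albino Swiss mice (20-24 g), 8 per group. Compounds given ip as suspensions in 1% Tween 80, 0.1 mL/10 g, at doses of 0.1-0.00635 of LD50, 30 min before test; imipramine 15 mg/kg ip as reference; controls got vehicle. Mice swam 6 min in a glass cylinder with 15 cm of 25 °C water; total immobility time scored; mean ± SEM.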

Series [6] deals with Mus musculus. The series is described as follows: Antidepressive activity in Albino Swiss mouse assessed as total immobility time at 10 mg/kg, ip after 30 mins measured for 4 mins by forced swimming test. To be noted: route intraperitoneal. Format: functional. An outline of the steps: as §1
A short description of series [7]: Selectivity ratio of Ki for 5HT2A receptor to Ki for rat 5HT1A receptor.
In series [8] the test system is Mus musculus. Put plainly: Effect on spontaneous locomotor activity in Albino Swiss mouse administered intraperitoneally dose equivalent to 0.1 of LD50 after 30 mins measured for 60 min by automatic photoresistor actometer.
Series [9] concerns Mus musculus. Put plainly: Antidepressive activity in Albino Swiss mouse assessed as total immobility time at 15 mg/kg, ip after 30 mins measured for 4 mins by forced swimming test. Format: functional. To be noted: route intraperitoneal. The gist of the method: as §1
In series [10] the test system is Mus musculus. The series is described as follows: Antidepressive activity in Albino Swiss mouse assessed as total immobility time at 1.25 mg/kg, ip after 30 mins measured for 4 mins by forced swimming test. Format: functional. To be noted: route intraperitoneal. An outline of the steps:
as §1

Series [11] relates to Mus musculus. Put plainly: Antidepressive activity in Albino Swiss mouse assessed as total immobility time at 2.5 mg/kg, ip after 30 mins measured for 4 mins by forced swimming test. Format: functional. To be noted: route intraperitoneal. The gist of the method: as §1
Series [12] has as its system Mus musculus. The series is described as follows: Antidepressive activity in Albino Swiss mouse assessed as total immobility time at 20 mg/kg, ip after 30 mins measured for 4 mins by forced swimming test. Format: functional. To be noted: route intraperitoneal. An outline of the steps: as §1

The source made the active and inactive calls. The calls are words filed in the database; no cut-off is given here.

Sequence of 5-hydroxytryptamine receptor 2A (P28223 whole entry): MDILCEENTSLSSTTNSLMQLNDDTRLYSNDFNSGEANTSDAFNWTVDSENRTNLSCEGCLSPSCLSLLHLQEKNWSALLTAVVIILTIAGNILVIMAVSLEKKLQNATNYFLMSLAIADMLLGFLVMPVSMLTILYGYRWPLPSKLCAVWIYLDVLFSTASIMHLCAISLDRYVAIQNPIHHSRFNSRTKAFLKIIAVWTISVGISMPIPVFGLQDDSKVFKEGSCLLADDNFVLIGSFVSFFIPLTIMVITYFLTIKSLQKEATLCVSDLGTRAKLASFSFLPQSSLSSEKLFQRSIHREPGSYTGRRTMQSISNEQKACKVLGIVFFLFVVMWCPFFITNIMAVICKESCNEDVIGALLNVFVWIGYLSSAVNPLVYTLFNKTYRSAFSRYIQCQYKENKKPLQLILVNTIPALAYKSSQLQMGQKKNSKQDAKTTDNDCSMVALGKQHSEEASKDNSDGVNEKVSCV

`COc1ccccc1N1CCN(CCCCN2C(=O)C3C4C(C)=CC(OC(C)=O)(CC4C)C3C2=O)CC1` (configuration not stated): in series [1], the Activity entry is listed as “Not Active”. Also, the Ki in series [2] amounted to 737 nM; in series [3] it was 10 nM. Besides, the result in series [4] and in [8] was inactive. In addition, the Time is given as 113.8 s in [5] and 71.7 s in [6]. Further, in [7], the Ratio Ki came to 74.

For `COc1ccccc1N1CCN(CCCN2C(=O)C3C4C(=O)CC(C)(CC4C)C3C2=O)CC1` (configuration not stated), the Activity entry in series [1] is “Not Active”. Further, the Ki is 429 nM in [2] and 44 nM in [3]. The outcome in series [4] and in [8] was inactive.

Regarding `CN(C)CCCN1c2ccccc2CCc2ccccc21` [IMIPRAMINE], the Time in series [9] is listed as 69.5 s.

With `CC(=O)OC12C=C(C)C(C(C)C1)C1C(=O)N(OCCCN3CCN(c4ccccn4)CC3)C(=O)C12` (configuration not stated), the results for the inhibition constant (Ki) in series [2] and in [3] were 1840 nM and 200 nM, respectively.

`COc1ccccc1N1CCN(CCCCN2C(=O)C3C4C(=O)CC(OC(C)=O)(CC4(C)C)C3C2=O)CC1` (configuration not stated): the Ki was 770 nM in series [2] and 22 nM in series [3].

As to `COc1ccccc1N1CCN(CCCON2C(=O)C3C4C=CC(OC)(CC4)C3C2=O)CC1` (configuration not stated), the values for the Ki in [2] and in series [3] were 1390 nM and 31 nM, respectively.

Turning to `COc1ccccc1N1CCN(CCCON2C(=O)C3C4C(C)=CC(OC(C)=O)(CC4C)C3C2=O)CC1` (configuration not stated), the Activity result in series [1] is “Not Active”. In addition, the values for the Ki in [2] and in series [3] were 681 nM and 27 nM, respectively. Besides, the result in series [4] and in series [8] was inactive.

Regarding `COc1ccccc1N1CCN(CCCCN2C(=O)C3C4C(=O)CC(C)(CC4C)C3C2=O)CC1` (configuration not stated), in series [1], the Activity entry is listed as “Not Active”. Moreover, the Ki in [2] stood at 522 nM; in [3] it was 25 nM. The outcome in [4] and in series [8] was inactive.

Turning to `CC(=O)OC12C=C(C)C(C(C)C1)C1C(=O)N(CCCN3CCN(c4ccccc4)CC3)C(=O)C12` (configuration not stated), the Ki was 575 nM in series [2] and 294 nM in [3].

As for `CC1CC2(C)CC(=O)C1C1C(=O)N(OCCCN3CCN(c4ccccc4)CC3)C(=O)C12` (configuration not stated), the values for the inhibition constant (Ki) in series [2] and in [3] were 300 nM and 616 nM, respectively.

Regarding `COc1ccccc1N1CCN(CCCON2C(=O)C3C4C(=O)CC(C)(CC4C)C3C2=O)CC1` (configuration not stated), the Activity entry in series [1] is given as “Not Active”. In addition, the Ki in [2] turned out to be 637 nM; in series [3], 124 nM. Moreover, the outcome in [4] and in series [8] was inactive. For the same molecule, the Time was 63.5 s in series [5]; 31.2 s in [6]; 123.7 s in [10]; 83.5 s in series [11]; 29.4 s in series [12].

As for `CC(=O)OC12C=C(C)C(C(C)C1)C1C(=O)N(OCCCN3CCN(c4ccccc4)CC3)C(=O)C12` (configuration not stated), the Activity result in [1] is reported as “Not Active”. In addition, the figures for the Ki in [2] and in [3] were 375 nM and 115 nM, respectively. Also, the result in series [4] and in [8] was inactive.

`CC1CC2(C)CC(=O)C1C1C(=O)N(CCCN3CCN(c4ccccc4)CC3)C(=O)C12` (configuration not stated): the Ki came to 292 nM in series [2] and 344 nM in series [3].

For the molecule `CC(=O)OC12C=C(C)C(C(C)C1)C1C(=O)N(CCCCN3CCN(Cc4ccccc4)CC3)C(=O)C12` (configuration not stated), the inhibitory constant (Ki) came to 9720 nM in series [2] and 1420 nM in [3].

Regarding `CC(=O)OC12C=C(C)C(C(C)C1)C1C(=O)N(OCCCN3CCN(c4ccccc4F)CC3)C(=O)C12` (configuration not stated), the Activity result in series [1] is “Not Active”. Also, the figures for the inhibitory constant (Ki) in [2] and in [3] were 1070 nM and 80 nM, respectively. Further, the outcome in series [4] and in [8] was inactive. The Time is listed as 48.3 s in series [5]; 27.5 s in [6]; 114.3 s in [10]; 56.8 s in series [11]; 18.4 s in [12].

On to `CC1CC2(C)CC(=O)C1C1C(=O)N(OCCCN3CCN(c4cccc(Cl)c4)CC3)C(=O)C12` (configuration not stated), for which the Activity result in [1] is given as “Not Active”. In addition, the results for the inhibitory constant (Ki) in [2] and in series [3] were 110 nM and 92 nM, respectively. In addition, the result in [4] and in series [8] was inactive.

Consider `CC1CC2(C)CC(=O)C1C1C(=O)N(CCCCN3CCN(c4ncccn4)CC3)C(=O)C12` (configuration not stated), for which the Ki is 3380 nM in series [2] and 1520 nM in [3].

In the case of `CC(=O)OC12C=C(C)C(C(C)C1)C1C(=O)N(CCCCN3CCN(c4ccccn4)CC3)C(=O)C12` (configuration not stated), the Activity entry in series [1] is “Not Active”. In addition, the Ki in series [2] came to 965 nM; in [3], 97 nM. Also, the result in series [4] and in series [8] was inactive.

`CC1CC2(C)CC(=O)C1C1C(=O)N(CCCCN3CCN(c4ccccn4)CC3)C(=O)C12` (configuration not stated): the figures for the Ki in series [2] and in [3] were 577 nM and 202 nM, respectively.

On to `CC(=O)OC12C=C(C)C(C(C)C1)C1C(=O)N(CCCCN3CCN(c4ncccn4)CC3)C(=O)C12` (configuration not stated), for which the Ki in [2] was found to be 6020 nM; in [3], 800 nM.

Consider `CC(=O)OC12C=C(C)C(C(C)C1)C1C(=O)N(CCCCN3CCN(c4ccccc4)CC3)C(=O)C12` (configuration not stated), for which the Activity result in [1] is reported as “Not Active”. For the same molecule, the Ki amounted to 286 nM in series [2] and 34 nM in [3]. The outcome in [4] and in [8] was inactive.

On to `CC1CC2(C)CC(=O)C1C1C(=O)N(OCCCN3CCN(c4ccccc4F)CC3)C(=O)C12` (configuration not stated), for which the Ki in [2] came to 910 nM; in [3], 331 nM.

In the case of `CC1CC2(C)CC(=O)C1C1C(=O)N(CCCCN3CCN(Cc4ccccc4)CC3)C(=O)C12` (configuration not stated), the Ki was 2090 nM in [2] and 2730 nM in series [3].

As for `CC(=O)OC12C=C(C)C(C(C)C1)C1C(=O)N(OCCCN3CCN(c4cccc(Cl)c4)CC3)C(=O)C12` (configuration not stated), the Activity entry in [1] is “Not Active”. Besides, the figures for the inhibition constant (Ki) in series [2] and in series [3] were 376 nM and 37 nM, respectively. The outcome in series [4] and in series [8] was inactive.

As for `COc1ccccc1N1CCN(CCCN2C(=O)C3C4C(C)=CC(OC(C)=O)(CC4C)C3C2=O)CC1` (configuration not stated), the Activity result in [1] is recorded as “Not Active”. Besides, the values for the Ki in series [2] and in series [3] were 1020 nM and 35 nM, respectively. The result in [4] and in series [8] was inactive.

`CC(=O)OC12C=C(C)C(C(C)C1)C1C(=O)N(CCCCN3CCN(c4ccc(F)cc4)CC3)C(=O)C12` (configuration not stated): the Ki stood at 170 nM in series [2] and 286 nM in [3].

As to `CC1CC2(C)CC(=O)C1C1C(=O)N(CCCCN3CCN(c4ccc(F)cc4)CC3)C(=O)C12` (configuration not stated), the Activity result in series [1] is “Not Active”. The results for the Ki in series [2] and in series [3] were 102 nM and 521 nM, respectively. For the same molecule, the outcome in [4] and in series [8] was inactive.

With `CC1CC2(C)CC(=O)C1C1C(=O)N(CCCCN3CCN(c4ccccc4)CC3)C(=O)C12` (configuration not stated), the Activity result in series [1] was “Not Active”. For the same molecule, the Ki in [2] stood at 181 nM; in series [3], 50 nM. Moreover, the result in series [4] and in series [8] was inactive.

As to `CCOC12CCC(C(=O)C1)C1C(=O)N(CCCCN3CCN(c4ccccc4OC)CC3)C(=O)C12` (configuration not stated), the Ki in series [2] is 2790 nM; in series [3] it was 26 nM.

The values are drawn from ChEMBL document CHEMBL1152861, “Synthesis and serotonin receptor activity of the arylpiperazine alkyl/propoxy derivatives of new azatricycloundecanes” (Eur J Med Chem, 2009).
